The source made the active and inactive calls. No cut-off for these calls is given here.
How the values were obtained:
Brain = test: Drug uptake in C57BL/6J mouse brain at 20 mg/kg, iv after 2 hrs by LC-MS/MS analysis; type: ADME, organism-based; conditions: in vivo
[1] = molecular target: T1, Receptor-interacting serine/threonine-protein kinase 1 (Homo sapiens, UniProt Q13546); test: Inhibition of RIP1 (unknown origin) using MBP as substrate preincubated for 15 mins followed by MBP/ATP mixture addition measured after 90 mins by ADP-Glo kinase assay
T1 sequence (Q13546 whole entry): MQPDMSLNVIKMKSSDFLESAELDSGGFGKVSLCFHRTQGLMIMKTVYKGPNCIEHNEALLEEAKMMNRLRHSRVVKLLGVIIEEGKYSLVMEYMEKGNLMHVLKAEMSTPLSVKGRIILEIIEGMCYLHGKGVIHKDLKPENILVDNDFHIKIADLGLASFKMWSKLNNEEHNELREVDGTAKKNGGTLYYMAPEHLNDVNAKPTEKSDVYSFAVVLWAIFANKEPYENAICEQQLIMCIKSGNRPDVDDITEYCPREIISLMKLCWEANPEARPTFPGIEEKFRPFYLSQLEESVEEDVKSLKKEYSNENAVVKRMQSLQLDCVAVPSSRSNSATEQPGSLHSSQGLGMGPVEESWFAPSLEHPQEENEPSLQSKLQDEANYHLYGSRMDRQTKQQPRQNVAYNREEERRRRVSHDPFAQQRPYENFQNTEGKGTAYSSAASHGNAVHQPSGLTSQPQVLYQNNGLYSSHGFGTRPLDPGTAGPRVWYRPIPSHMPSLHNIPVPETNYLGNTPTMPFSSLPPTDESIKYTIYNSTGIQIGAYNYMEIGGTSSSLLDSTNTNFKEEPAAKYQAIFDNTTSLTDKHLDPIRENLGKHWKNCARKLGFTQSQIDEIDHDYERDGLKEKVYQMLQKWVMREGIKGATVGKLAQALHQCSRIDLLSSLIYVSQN
Summary of the method: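 Recombinant RIP1 pre-incubated 15 min with compound or DMSO in 25 mM HEPES pH 7.2, 20 mM MgCl2, 12.5 mM MnCl2, 5 mM EGTA, 2 mM EDTA, 12.5 mM β-glycerol phosphate, 2 mM DTT. Reaction started with ATP (50 μM final) and MBP (20 μM final), run 90 min at room temperature. ADP-Glo luminescence read-out.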

[2] = molecular target: T2, Receptor-interacting serine/threonine-protein kinase 1 (Homo sapiens) (UniProt Q13546); test: Inhibition of TNFalpha/z-VAD-FMK-induced RIP1 phosphorylation in human HT-29 cells by Western blot method; type: cell-based
T2 sequence (whole entry): T1 sequence (Q13546 whole entry)

[3] = molecular target: Indoleamine 2,3-dioxygenase 1 (Homo sapiens, UniProt P14902); test: Inhibition of recombinant human IDO expressed in Escherichia coli assessed as reduction in kynurenine production at 200 uM using L-tryptophan as substrate after 3 hrs by methylene blue dye based assay
Summary of the method: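 Reaction mix: 50 mM MES pH 6.5, 20 mM ascorbate, 2250 U/mL catalase, 10 μM methylene blue, 200 μM L-Trp, 100 nM recombinant IDO, 200 μM compound or DMSO. Incubated 37 °C for 3 h; kynurenine colour read at 321 nm.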

[4] = Oral bioavailability in C57BL/6J mouse at 10 mg/kg by LC-MS/MS analysis; type: ADME, organism-based; conditions: in vivo
Summary of the method: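 C57BL/6 mice (n = 3) dosed IV, IP or PO; blood sampled by eye puncture at various time points; plasma levels by LC-MS/MS; parameters from individual animal data by non-compartmental analysis.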

Mus musculus [5] = test: Protection against TNFalpha-induced mortality in C57BL/6J mouse assessed as survival rate at 3 mg/kg, ip pretreated for 17 mins followed by TNFalpha injection and subsequent compound treatment once in every 12 hrs measured every 30 mins up to 60 hrs post TNFalpha injection during compound dosing (reference value: 50%); type: functional
Mus musculus [6] = test: Protection against TNFalpha-induced mortality in C57BL/6J mouse assessed as survival rate at 6 mg/kg, ip administered as single dose 17 mins before TNFalpha injection measured every 30 mins up to 60 hrs post TNFalpha injection (reference value: 50%); type: functional
Mus musculus [7] = test: Protection against TNFalpha-induced multiorgan damage in C57BL/6J mouse assessed as inhibition of TNFalpha-induced increase in IL-1beta level at 0.3 to 3 mg/kg, ip pretreated for 17 mins followed by TNFalpha injection and subsequent compound treatment once in every 12 hrs measured after 12 hrs; type: functional, organism-based
Summary of the method: (§1)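 C57BL/6 mice given 4 μg mTNFα (~0.18 mg/kg) IV. Compound 0.3, 1, 3 mg/kg IP 17 min before and then every 12 h; vehicle controls. Blood taken 12 h and 24 h after TNFα. Assays: IL-6 and IL-1β; serum LDH, CK, AST, creatinine, BUN, amylase.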

Mus musculus [8] = test: (§2) Protection against TNFalpha-induced spleen damage in C57BL/6J mouse assessed as reduction in immune cell infiltration at 0.3 to 3 mg/kg, ip pretreated for 17 mins followed by TNFalpha injection and subsequent compound treatment once in every 12 hrs measured 24 hrs post TNFalpha injection by hematoxylin and eosin staining based assay; type: functional, organism-based
Summary of the method: (§3)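 Mice given mTNFα IV; compound 0.3, 1, 3 mg/kg IP 17 min before and every 12 h. Killed 24 h post-TNFα. Organs fixed 24 h in 10% neutral buffered formalin, paraffin-embedded, 5-μm sections, H&E stained; ×200, at least three mice each.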

Mus musculus [9] = test: Protection against TNFalpha-induced multiorgan damage in C57BL/6J mouse assessed as serum AST level at 0.3 to 3 mg/kg, ip pretreated for 17 mins followed by TNFalpha injection and subsequent compound treatment once in every 12 hrs measured 24 hrs post TNFalpha injection; type: functional, organism-based; summary of the method: as §1
Mus musculus [10] = test: Protection against TNFalpha-induced multiorgan damage in C57BL/6J mouse assessed as serum creatinine level at 0.3 to 3 mg/kg, ip pretreated for 17 mins followed by TNFalpha injection and subsequent compound treatment once in every 12 hrs measured 24 hrs post TNFalpha injection; type: functional, organism-based; summary of the method: as §1
Mus musculus [11] = test: as §2, with “macrophages” for “immune cell”; type: functional, organism-based; summary of the method: as §3
Mus musculus [12] = test: as §2, with “thymus” for “spleen”; type: functional, organism-based; summary of the method: as §3
Mus musculus [13] = test: as §2, with “thymus” for “spleen”, “macrophages” for “immune cell”; type: functional, organism-based; summary of the method: as §3
Mus musculus [14] = test: Protection against TNFalpha-induced pancreas damage in C57BL/6J mouse at 0.3 to 3 mg/kg, ip pretreated for 17 mins followed by TNFalpha injection and subsequent compound treatment once in every 12 hrs measured 24 hrs post TNFalpha injection by hematoxylin and eosin staining based assay; type: functional, organism-based; summary of the method: as §3
Cytochrome P450 2C9 = Cytochrome P450 2C9 (Homo sapiens, UniProt P11712); test: Inhibition of CYP2C9 (unknown origin); type: ADME
Cytochrome P450 2D6 = Cytochrome P450 2D6 (Homo sapiens, UniProt P10635); test: Inhibition of CYP2D6 (unknown origin); type: ADME
[15] = Efflux ratio of apparent permeability in MDCK cells harboring MDR1; type: ADME, cell-based, Canis lupus familiaris; conditions: dog
Mus musculus [16] = test: Toxicity in C57BL/6J mouse assessed as injury at 50 mg/kg administered once in every 3 hrs for 24 hrs; type: organism-based; conditions: in vivo
Summary of the method: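 Mice dosed 50 mg/kg every 3 h for 24 h and examined for injury.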

Chain of Cytochrome P450 2C9 (P11712 whole entry): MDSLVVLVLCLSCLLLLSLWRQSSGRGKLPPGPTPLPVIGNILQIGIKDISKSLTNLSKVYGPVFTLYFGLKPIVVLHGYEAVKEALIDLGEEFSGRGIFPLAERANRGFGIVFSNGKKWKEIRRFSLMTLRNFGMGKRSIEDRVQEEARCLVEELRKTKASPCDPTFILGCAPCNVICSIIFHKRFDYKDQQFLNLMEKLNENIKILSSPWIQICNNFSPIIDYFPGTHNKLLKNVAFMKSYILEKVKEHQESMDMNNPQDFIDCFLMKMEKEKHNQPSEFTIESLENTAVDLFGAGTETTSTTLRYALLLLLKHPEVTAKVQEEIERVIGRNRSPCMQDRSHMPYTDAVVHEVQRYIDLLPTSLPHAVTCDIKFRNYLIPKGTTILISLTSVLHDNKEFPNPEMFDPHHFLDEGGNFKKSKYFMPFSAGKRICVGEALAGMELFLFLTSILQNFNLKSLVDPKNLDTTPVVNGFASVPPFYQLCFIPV
Chain of Cytochrome P450 2D6 (P10635 whole entry): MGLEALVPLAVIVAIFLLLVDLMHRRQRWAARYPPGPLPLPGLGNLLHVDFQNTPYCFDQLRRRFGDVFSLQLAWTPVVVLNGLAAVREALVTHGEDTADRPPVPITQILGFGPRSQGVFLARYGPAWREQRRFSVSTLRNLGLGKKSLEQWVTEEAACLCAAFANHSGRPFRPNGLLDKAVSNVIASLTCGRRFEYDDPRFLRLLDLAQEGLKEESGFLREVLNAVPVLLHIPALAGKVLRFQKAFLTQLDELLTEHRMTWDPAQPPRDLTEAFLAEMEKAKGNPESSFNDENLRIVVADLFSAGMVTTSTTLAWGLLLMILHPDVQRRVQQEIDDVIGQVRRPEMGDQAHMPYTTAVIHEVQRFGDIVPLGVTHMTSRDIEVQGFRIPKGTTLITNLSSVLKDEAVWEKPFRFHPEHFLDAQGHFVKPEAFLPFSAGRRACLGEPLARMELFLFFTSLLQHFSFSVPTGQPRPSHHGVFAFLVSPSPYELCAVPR
Chain of Indoleamine 2,3-dioxygenase 1 (P14902 whole entry): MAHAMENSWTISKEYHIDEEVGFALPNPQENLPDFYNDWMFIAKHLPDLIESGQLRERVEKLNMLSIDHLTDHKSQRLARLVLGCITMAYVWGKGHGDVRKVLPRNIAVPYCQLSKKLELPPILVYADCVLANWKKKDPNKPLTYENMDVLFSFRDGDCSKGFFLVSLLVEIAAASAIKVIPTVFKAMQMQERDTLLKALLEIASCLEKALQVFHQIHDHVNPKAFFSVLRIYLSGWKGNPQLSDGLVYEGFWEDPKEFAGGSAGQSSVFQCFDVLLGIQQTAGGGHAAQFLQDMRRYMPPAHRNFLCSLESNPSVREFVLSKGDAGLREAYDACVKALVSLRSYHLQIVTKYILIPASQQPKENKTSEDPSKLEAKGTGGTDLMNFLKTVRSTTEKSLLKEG

Compound: CCC(C)(C)C(=O)N(O)Cc1ccccc1
- Drug uptake (Brain): Active
- IC50 [1]: 0.013 µM
- inhibition [2]: Active
- inhibition (INH) [3]: Not Active
- bioavailability [4]: 22%
- survival at 3 mg/kg (Mus musculus [5]): 100%
- survival at 6 mg/kg (Mus musculus [6]): 100%
- inhibition (Mus musculus [7]): Active
- Activity (Mus musculus [8]): Active
- Activity (Mus musculus [9]): Active
- Activity (Mus musculus [10]): Active
- Activity (Mus musculus [11]): Active
- Activity (Mus musculus [12]): Active
- Activity (Mus musculus [13]): Active
- Activity (Mus musculus [14]): Active
- IC50 (Cytochrome P450 2C9): > 50 µM
- IC50 (Cytochrome P450 2D6): > 50 µM
- efflux ratio [15]: 0.87
- Activity (Mus musculus [16]): Non-Toxic
